Here are results for 68 molecules from ChEMBL document CHEMBL4513216, “Probing the Open Global Health Chemical Diversity Library for Multistage-Active Starting Points for Next-Generation Antimalarials” (ACS Infect Dis, 2020).

The nature of the data set: Toxicity liver stage against HepG2, at 10uM. Conditions: human, HepG2-A16-CD81EGFP cells; read-out: INHIBITION
It counts as cell-based. The arrangement: test concentration 10 uM, cell line HepG2-A16-CD81EGFP. The essentials: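 Uninfected HepG2-A16-CD81EGFP cells, 3 × 10^3 per well, 1536-well, plated on prespotted compound at 10 μM final, parasite-free screening media added to match infected plates; puromycin 10 μM positive, DMSO 0.5% negative; run in parallel with 48 h PbLuc assay at 37 °C, 5% CO2; viability by CellTiter-Glo luminescence, normalized to controls.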
On to `O=C(N1CCOCC1)N1CCOC[C@H](Oc2ccc(C(F)(F)F)cc2)C1`, for which the cytotoxicity at 10 µM is 1.27%. Next, `COc1ccc(-c2noc([C@@H]3C[C@@H](O)CN3C3CCCCC3)n2)cc1`: 3.25%; `CC(C)COC(=O)N1[C@@H](c2ccco2)[C@@H](CO)C[C@]12CCCCNC2=O`: 1.19%; `COCCn1ccc2ccc(C(=O)N3CCN(C(C)=O)CC3)cc21`: -8.6%. In the case of `CC(C)CS(=O)(=O)Nc1ccc2c(c1)OCC(C)(C)C(=O)N2C` it was -0.123%; in that of `COCC(C)NC(=O)c1nnn(-c2ccc(Br)cc2)n1` (stereo not drawn), -0.712%. Next, `CCOC(=O)C1CN(S(C)(=O)=O)Cc2ncn(CC)c21` (stereo not drawn): 6.74%; `Cc1noc([C@]23COC[C@H]2CN(S(C)(=O)=O)C3)n1`: 10.4%; `Cc1cncc(C(=O)N2CCc3ncc(Cn4cccn4)n3CC2)c1`: 14.3%. In the case of `O=C(NC1CC1)N1CCOCC2(C1)CN(c1ccccc1)C(=O)CO2` (stereo not drawn), the cytotoxicity at 10 µM was -1.37%. For `CC1=N[C@@]2(CC[C@@H]3CN(C(=O)NCC(C)C)C[C@@H]32)C(=O)N1CC(C)C`, the cytotoxicity at 10 µM was found to be 2.68%.

With `Cc1nn(C)c2c(N3CCN(C(=O)C(C)C)CC3)ncnc12`, the cytotoxicity at 10 µM was 6.78%. For the molecule `CCc1cc(C(F)(F)F)n2nc(C3CCCN3C(=O)COC)cc2n1` (stereo not drawn), the cytotoxicity at 10 µM came to 3.01%. As to `Cc1c(F)cccc1S(=O)(=O)Nc1noc(C(C)C)n1`, the cytotoxicity at 10 µM turned out to be 7.21%. Take `Cc1nn(C)c2ncc(NC(=O)N(C)Cc3cc(Cl)cn3C)cc12`: the cytotoxicity at 10 µM was 2.73%. With `CCOc1ccc(NC(=O)NCCS(=O)(=O)CC)cc1C`, the cytotoxicity at 10 µM was -3%.

For `Cc1ccc2c(c1)CCC2NC(=O)N1CCC(C(N)=O)CC1` (stereo not drawn), the cytotoxicity at 10 µM is -4.83%. In the case of `CN(CCCNS(=O)(=O)N1CCC2(CC1)OCCO2)c1ccccc1` it was 9.13%; in that of `Cc1cnc(NC(=O)NC(CCO)c2cccs2)s1` (stereo not drawn), 5.53%; in that of `Cc1cccc(OCCC(=O)N(C)CC(C)C#N)c1C` (stereo not drawn), -0.555%. In the case of `Fc1cccc(NCc2ncc[nH]2)c1` it was -9.16%; in that of `Cc1cc(C(=O)N2CCN(c3ccncc3Cl)CC2)n(C)n1`, -9.1%.

As for `CN(CCc1ccccn1)C(=O)C(O)c1cc(Cl)cc(Cl)c1` (stereo not drawn), the cytotoxicity at 10 µM is -5.68%. As for `O=C(CCn1ccc2ccccc21)Nc1ccnn1CC1CCOC1` (stereo not drawn), the cytotoxicity at 10 µM is 2.56%. With `CC(C)C(=O)N1CCCN(C(=O)NC2CCc3ccccc3C2)CC1` (stereo not drawn), the cytotoxicity at 10 µM is -7.33%.

Regarding `CCN1CCC(CNCc2cc(OC)ccc2OC)C1` (stereo not drawn), the cytotoxicity at 10 µM is -2%.

For the molecule `Cc1cc(F)ccc1CN1CCCC2(C1)OCCO2`, the cytotoxicity at 10 µM was -11.8%. Next, `CCOC[C@@]12CCC[C@@H]1CN(C(=O)COc1ccccc1OC)C2`: -106%. In the case of `Cc1ccc(C(=O)N2C[C@@H](N3CCN(C)CC3)[C@H]3OCCC[C@H]32)cn1` it was -113%. Next, `Cc1nnc([C@@]23CCO[C@@H]2CCN(Cc2scnc2C)C3)o1`: -111%; `O=C(NC[C@]12COC[C@H]1CN(Cc1cccc(F)c1)C2)c1ccco1`: -66.7%; `CN1C(=O)CC(c2cnn(C)c2)C12CCN(C(=O)c1ccco1)CC2` (stereo not drawn): -75.5%.

Turning to `O=S1(=O)C[C@@H]2[C@H](C1)N(Cc1ncc[nH]1)CCN2C/C=C/c1ccccc1`, the cytotoxicity at 10 µM is 11.2%. With `CCn1nc(C)c(C(C)NC(=O)c2cnc(N(C)C)nc2C)c1C` (stereo not drawn), the cytotoxicity at 10 µM worked out at 5.19%. Next, `CC(C(=O)N1CCn2cncc2C1)N1C[C@@H](C)O[C@@H](C)C1` (stereo partly drawn): 3.13%; `CCCS(=O)(=O)N1CCC2(CCC(=O)N(CCc3cccnc3)C2)CC1`: -4.92%; `O=C(c1ccc(-c2cn[nH]c2)nc1)N1CCC(N2CCOCC2)CC1`: 1.38%. For the molecule `Cc1nnsc1C(=O)N(C)Cc1nc(-c2ccccn2)no1`, the cytotoxicity at 10 µM came out at 1.89%. Next, `CC(O)c1cn(C2CCN(C(=O)C3(C)CCCCC3)CC2)nn1` (stereo not drawn): -7.11%.

As to `OCCC1CN(c2ncnc3[nH]cnc23)CCN1Cc1ccccc1F` (stereo not drawn), the cytotoxicity at 10 µM worked out at 17%.

For the molecule `CCc1c(C)nc(C)nc1N1C[C@@H](CN(CC)CCO)[C@@H](CO)C1`, the cytotoxicity at 10 µM is 1.5%.

In the case of `O=C(CC1CCc2ccccc21)NC1(C(=O)O)CCCC1` (stereo not drawn), the cytotoxicity at 10 µM is -11.9%. On to `O=C(O)[C@]12CCCN(Cc3nccs3)[C@@H]1CCN(c1cnccn1)C2`, for which the cytotoxicity at 10 µM was -0.911%. In the case of `Cn1cc(Cl)c(CN2CCn3nc(C(=O)Nc4ccccc4)cc3C2)n1` it was -2.8%; in that of `CCN1CC2(CCC1=O)CCN(CCOc1ccc(F)cc1)CC2`, 4.19%. Regarding `CCC(CO)N(Cc1ccco1)C(=O)c1cccc(C)c1O` (stereo not drawn), the cytotoxicity at 10 µM came out at 0.126%. In the case of `CCn1nc(CNC(=O)C2CCCN(C(=O)COC)C2)c2ccccc21` (stereo not drawn), the cytotoxicity at 10 µM was -1.29%. On to `Cc1nccnc1N1Cc2cnc(CC(C)C)nc2C1`, for which the cytotoxicity at 10 µM was 1.81%. Regarding `CCc1c(C)nn(C)c1NC(=O)N1CCCOC(Cn2cccn2)C1` (stereo not drawn), the cytotoxicity at 10 µM was -8.14%. Take `COc1ncc(C2CC(=O)NCc3nc4ccccn4c32)cn1` (stereo not drawn): the cytotoxicity at 10 µM is -9.75%. Take `CSCC[C@H](N)C(=O)NCc1cc2n(n1)CCCN(C1CCCCC1)C2`: the cytotoxicity at 10 µM is -15.3%. On to `COc1ccc(OC)c(C(O)CNC(=O)Nc2cc(C)nn2C)c1` (stereo not drawn), for which the cytotoxicity at 10 µM is -9.86%. Take `CC(=O)N1CCCCCC1C1CCN(c2ncccc2C#N)CC1` (stereo not drawn): the cytotoxicity at 10 µM is -7.13%. In the case of `Cc1nn(C)c(C)c1CC(=O)N1CCCN(c2cccnn2)CC1` it was -2.1%; in that of `Cc1nc(C)n(CC2CN(Cc3cccc(C#N)c3)CCO2)n1` (stereo not drawn), -10.3%; in that of `O=C(NCc1csc(Br)c1)c1ccc(=O)[nH]n1`, 1.66%. In the case of `COCCOc1ccc(NC(=O)N2CCCC2c2ccncc2)cn1` (stereo not drawn), the cytotoxicity at 10 µM was -3.49%.

Take `Cc1nc2ccccc2nc1CN(C)CC1CCCN1c1cccnn1` (stereo not drawn): the cytotoxicity at 10 µM turned out to be 7.17%. As to `COc1cc(CNCc2ccco2)ccc1OCCO`, the cytotoxicity at 10 µM stood at 3.35%. In the case of `COCCNC(=O)[C@H]1C[C@@H]2CCN(c3ccccc3)C[C@H]2O1`, the cytotoxicity at 10 µM is 2.78%. Take `CS(=O)(=O)N1CCO[C@@H]2CN(Cc3ccc(F)cc3)CC[C@@H]2C1`: the cytotoxicity at 10 µM stood at 6.86%. Regarding `CC(C)c1nc(-c2cc(C(=O)N3CCN(C)CC3)c3ccccn23)cs1`, the cytotoxicity at 10 µM turned out to be 5.77%. Next, `Cc1nc(CN2CC[C@@H](OCC3CC3)[C@@H]2Cc2cccnc2)cs1`: -4.38%; `O=C1[C@@H]2CCN(Cc3ccccn3)C[C@@H]2OCCN1c1ccccc1`: -73.7%. For `Cc1ccc(CC(=O)N2Cc3nccn3CC(CN(C)C)C2)cc1` (stereo not drawn), the cytotoxicity at 10 µM is -9.58%.

As to `Cn1cc(CN2CC[C@@H]3[C@@H]2CCN3C(=O)c2cccc(F)c2)cn1`, the cytotoxicity at 10 µM was -66.4%. In the case of `N#Cc1ccc(C(=O)O)nc1C=Cc1cccc(Cl)c1`, the cytotoxicity at 10 µM amounted to 13%. As to `CC(C)=CCN1C[C@@H]2CC[C@H]1CN(C(=O)c1ccc3nc[nH]c3c1)C2`, the cytotoxicity at 10 µM was -1.31%.
